This is an account of results in ChEMBL document CHEMBL1126768, “A mechanism-based inactivation study of neutral endopeptidase 24.11” (J Med Chem, 1993).

The target of experiment [1] is T1, Neprilysin (Homo sapiens, UniProt P08473). Briefly: Inhibition constant determined for Neutral endopeptidase (NEP). The method in brief: (§1)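 Reversible inhibition of recombinant human NEP (0.5 μM final), tested with inactivator at 1–50 μM in 50 mM HEPES pH 7.4 plus 5% p-dioxane. DAGNPG substrate was used at 100 and 500 μM. NEP was added last and activity was read immediately by continuous fluorescence (ex 342, em 562 nm).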

Experiment [2] addresses T2, Angiotensin-converting enzyme (Rattus norvegicus, UniProt P47820).
T2 sequence (P47820 whole entry): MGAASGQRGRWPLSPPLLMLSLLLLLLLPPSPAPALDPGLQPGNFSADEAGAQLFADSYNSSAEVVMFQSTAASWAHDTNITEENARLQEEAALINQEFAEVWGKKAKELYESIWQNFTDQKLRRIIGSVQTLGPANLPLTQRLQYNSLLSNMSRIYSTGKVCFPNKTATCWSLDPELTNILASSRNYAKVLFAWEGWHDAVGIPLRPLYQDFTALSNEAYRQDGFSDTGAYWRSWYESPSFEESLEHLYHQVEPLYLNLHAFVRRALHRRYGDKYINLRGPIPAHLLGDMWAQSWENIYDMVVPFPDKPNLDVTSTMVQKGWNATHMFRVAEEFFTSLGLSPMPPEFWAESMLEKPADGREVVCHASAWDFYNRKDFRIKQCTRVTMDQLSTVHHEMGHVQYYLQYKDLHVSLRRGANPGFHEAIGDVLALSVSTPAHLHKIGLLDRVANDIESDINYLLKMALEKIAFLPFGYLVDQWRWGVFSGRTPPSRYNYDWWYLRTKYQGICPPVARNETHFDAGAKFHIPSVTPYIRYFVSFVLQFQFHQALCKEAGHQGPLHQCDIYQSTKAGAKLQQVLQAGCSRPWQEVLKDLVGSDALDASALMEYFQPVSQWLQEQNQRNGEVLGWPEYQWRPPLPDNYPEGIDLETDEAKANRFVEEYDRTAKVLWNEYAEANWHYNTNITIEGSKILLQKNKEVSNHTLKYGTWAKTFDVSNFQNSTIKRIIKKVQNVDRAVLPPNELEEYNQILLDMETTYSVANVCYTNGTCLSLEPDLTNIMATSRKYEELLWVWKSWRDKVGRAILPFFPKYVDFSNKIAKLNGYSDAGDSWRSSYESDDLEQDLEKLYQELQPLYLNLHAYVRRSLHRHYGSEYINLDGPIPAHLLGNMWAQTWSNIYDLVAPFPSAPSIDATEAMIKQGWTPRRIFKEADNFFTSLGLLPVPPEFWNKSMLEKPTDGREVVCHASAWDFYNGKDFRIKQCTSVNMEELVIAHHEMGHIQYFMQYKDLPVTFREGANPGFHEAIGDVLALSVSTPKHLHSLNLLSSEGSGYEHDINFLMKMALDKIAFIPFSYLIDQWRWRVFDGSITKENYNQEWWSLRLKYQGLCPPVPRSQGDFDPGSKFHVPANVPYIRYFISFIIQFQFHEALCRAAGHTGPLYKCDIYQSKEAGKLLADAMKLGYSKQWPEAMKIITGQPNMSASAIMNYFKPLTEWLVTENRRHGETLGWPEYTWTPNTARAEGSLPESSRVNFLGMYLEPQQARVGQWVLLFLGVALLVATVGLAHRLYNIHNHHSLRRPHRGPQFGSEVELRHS
Briefly: Inhibition constant determined for Angiotensin I converting enzyme.

In experiment [3] the target is T1, Neprilysin. Briefly: Inhibition constant determined for neutral endopeptidase (NEP). The method in brief:
as §1

Experiment [4] has as its target T2, Angiotensin-converting enzyme. Briefly: Inhibition constant determined for angiotensin converting enzyme (ACE).

T1 sequence (P08473 whole entry): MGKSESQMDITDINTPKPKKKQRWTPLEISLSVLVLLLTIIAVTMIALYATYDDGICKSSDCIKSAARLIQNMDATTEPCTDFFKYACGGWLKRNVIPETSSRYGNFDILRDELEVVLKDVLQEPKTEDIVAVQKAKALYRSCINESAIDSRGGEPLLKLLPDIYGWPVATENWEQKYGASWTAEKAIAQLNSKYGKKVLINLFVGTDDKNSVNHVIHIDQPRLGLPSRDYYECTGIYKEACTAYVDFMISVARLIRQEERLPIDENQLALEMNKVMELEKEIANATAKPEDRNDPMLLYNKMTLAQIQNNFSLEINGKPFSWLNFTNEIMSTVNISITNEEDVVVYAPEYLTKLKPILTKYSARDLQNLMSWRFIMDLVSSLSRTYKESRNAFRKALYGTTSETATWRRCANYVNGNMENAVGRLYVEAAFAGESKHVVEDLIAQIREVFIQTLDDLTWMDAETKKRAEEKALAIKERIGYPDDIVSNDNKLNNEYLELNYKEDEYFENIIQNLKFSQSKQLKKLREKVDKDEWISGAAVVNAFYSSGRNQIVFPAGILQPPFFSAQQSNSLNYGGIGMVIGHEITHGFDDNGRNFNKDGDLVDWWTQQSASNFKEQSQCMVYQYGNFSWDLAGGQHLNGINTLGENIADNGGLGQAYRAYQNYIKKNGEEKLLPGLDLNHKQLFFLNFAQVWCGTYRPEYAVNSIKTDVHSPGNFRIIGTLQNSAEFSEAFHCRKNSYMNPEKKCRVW

As for `N#CCC(=O)NC(Cc1ccccc1)C(=O)NC(Cc1ccccc1)C(=O)O` (centres undefined), the Ki on Neprilysin [1] came to 17 µM; in experiment [2] it was 65 µM.
Regarding `N#CCC(=O)CC(Cc1ccccc1)C(=O)NC(Cc1ccccc1)C(=O)O` (centres undefined), the Ki on Neprilysin [3] was 14 µM; in experiment [4], greater than 10000 µM.

As a reminder, the Ki is a dissociation constant, usually derived from enzyme kinetics or from competition with a known ligand. Lower therefore signals a stronger hold on the target.
